From PubChem
MrgX1 PAM = positive allosteric modulators of MrgX1, primary screen, HEK293 cells, Fluo-4 calcium flux. 0.63% of 310,000 active. FDSS; stronger effect = higher value. B-score at 10 µM. Mas-related G-protein coupled receptor member X1 (Homo sapiens), Q96LB2;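 active means plate-corrected calcium response at least 3 library SD above typical, normal starting fluorescence, not activating the receptor alone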;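 further: compound read alongside a low EC10 to EC30 dose of BAM8-22 agonist; peak minus trough fluorescence over baseline measured at the second addition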
Target sequence (Q96LB2 whole entry, looked up): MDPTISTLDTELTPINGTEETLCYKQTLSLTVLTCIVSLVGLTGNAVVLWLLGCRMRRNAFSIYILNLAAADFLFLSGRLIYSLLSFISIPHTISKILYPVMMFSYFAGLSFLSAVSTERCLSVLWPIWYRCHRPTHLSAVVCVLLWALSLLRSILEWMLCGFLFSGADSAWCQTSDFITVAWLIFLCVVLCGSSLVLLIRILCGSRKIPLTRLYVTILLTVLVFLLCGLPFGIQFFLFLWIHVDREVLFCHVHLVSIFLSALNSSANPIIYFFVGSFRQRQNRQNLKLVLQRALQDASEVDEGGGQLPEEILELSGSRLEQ
MrgX1 antagonist = antagonists of human MrgX1 receptor, primary screen, HEK293 cells, Fluo-4 calcium flux. B-score at 10 µM. 1.3% of 310,000 active. BAM8-22 antagonism; stronger effect = lower value;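 active means calcium-response B-score plate-corrected more than 3 library SD below zero, starting fluorescence within 5 deviations, no agonist response on first addition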;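 further: peak minus trough fluorescence over baseline after final BAM8-22 challenge near maximal dose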
RGS4 pot = RGS4 potentiators or activators, primary screen, cell-based, HEK293 M3R inducible RGS4, calcium flux. carbachol calcium flux Fluo4; stronger effect = lower value. B-score at 10 µM. 0.92% of 310,000 active;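 active means B-score of the integrated calcium signal more than 4 SD below the library mean, with starting fluorescence not abnormally high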;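 further: negative B-score means reduced calcium response which marks RGS4 activation or potentiation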
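Assay system: HEK293 FlpIn-TREx cells, stable M3R, doxycycline-inducible RGS4 / Probe or stimulus: carbachol, ECmax concentration / Times: overnight RGS4 induction, 30 min dye load 37 °C, 20 min compound RT / Signal: kinetic calcium fluorescence imaging with Fluo4-AM dye, 2 µM / Measure: Agonist-evoked peak-minus-minimum fluorescence over baseline, integrated ratio, B score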
RGS4 inh = RGS4 inhibitors, primary screen, cell-based, HEK293 M3R inducible RGS4, calcium flux; Regulator of G-protein signaling 4 (Homo sapiens), P49798; Fluo-4 calcium flux; stronger effect = higher value; triggered by carbachol at its EC20; B-score at 10 µM; 0.45% of 310,000 active; AID 463165, 2010;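 active means B-score, a plate-corrected calcium signal, over three deviations above library mean, with baseline fluorescence within five deviations of library mean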;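 further: RGS4 expression induced by doxycycline in cells with stable M3 receptor; B-score is computed from the integrated fluorescence ratio over baseline after carbachol; higher B-score means a larger calcium signal and so more RGS4 inhibition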
Target sequence (P49798 whole entry, looked up): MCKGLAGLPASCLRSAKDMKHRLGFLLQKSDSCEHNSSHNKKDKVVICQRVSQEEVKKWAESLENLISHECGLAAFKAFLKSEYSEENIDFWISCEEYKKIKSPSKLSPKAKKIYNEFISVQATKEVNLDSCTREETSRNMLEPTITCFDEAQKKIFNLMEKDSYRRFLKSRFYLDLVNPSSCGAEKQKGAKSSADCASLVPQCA
MrgX1 agonist = agonists of human MrgX1 receptor, primary screen, HEK293 cells, Fluo-4 calcium flux; Mas-related G-protein coupled receptor member X1 (Homo sapiens), Q96LB2; Fluo-4 calcium fluorescence, agonist mode; stronger effect = higher value; B-score at 10 µM; 0.44% of 310,000 active; AID 588627, 2011;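 active means calcium response B-score plate-corrected fluorescence ratio at least 3 library SD, with starting fluorescence B-score inside 5 SD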
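Material – MrgX1-expressing HEK293 cells · Input – 15,000 cells seeded per well · Dosing – compound as first of three additions · Times – overnight seeding, then 1 h dark dye loading · Measured by – kinetic Fluo-4 NW fluorescence of intracellular calcium · Read-out – B-scored fluorescence response ratio · Benchmarks – positive and negative control wells on each plate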
RGS4 block valid = enhanced carbachol calcium response, M3R/RGS4 cells, RGS4 inhibitor project, cell-based, validation screen, HEK293 M3R/RGS4, calcium flux; carbachol calcium Fluo-4 fluorescence; carbachol added at its EC20; 0 = buffer wells, 100 = carbachol control; calcium response, % at 10 µM; 65% of 1,700 active; shares compounds with RGS4 inh;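 active means duplicate-averaged calcium response above the buffer-only control mean plus 5 SD of those controls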;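 further: integrated fluorescence ratio F max minus min over baseline F0; higher response in RGS4-induced cells means RGS4 inhibition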
RGS4 uninduced = carbachol calcium response in non-induced M3R cells, confirmation, counter-screen for RGS4 inhibitor project, cell-based, HEK293 M3R. activity (percent), % at 10 µM. shares compounds with RGS4 inh. AID 493000, 2010. 20% of 1,900 active. carbachol calcium Fluo-4; submaximal (EC20) carbachol stimulus; buffer wells 0%, carbachol control wells 100%; call rule not given here;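 further: RGS4 induction absent so cells express M3R without RGS4; higher means more calcium signal and flags a non-specific hit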
M3R basal Ca ctr = second RGS4 inhibitor counter-screen in uninduced cells lacking carbachol; shares compounds with RGS4 inh; HEK293 M3R/RGS4 non-induced, Fluo-4 calcium, no carbachol; normalised: buffer wells 0%, carbachol wells 100%; calcium response (agonist-mode artifact), % at 10 µM; 22% of 1,900 active;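 active means duplicate-averaged calcium rise in uninduced cells above buffer wells' mean plus 5 SD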
Each line names hits and unclear results; the compound was inactive in the other large screens (follow-up assays come after a bar, where shown). An excerpt weighted towards active compounds, which were near 3.5% of everything screened.

Cc1cccc(C(=O)OC(C)C(=O)NC(=O)NC2CCCCC2)c1O (stereo unspecified)	none
COc1cccc2cc(C(=O)OCC(=O)NCc3ccc4c(c3)OCO4)c(=O)oc12	none
Cc1ccsc1C=C1C(=O)c2ccccc2C1=O	none
O=Nc1c(O)n(Cc2cccc(Cl)c2)c2ccccc12	RGS4 inh 6.4 | RGS4 block valid 16% | RGS4 uninduced 37% | M3R basal Ca ctr inactive
O=C(N/N=C/c1ccc(-c2ccc([N+](=O)[O-])cc2)o1)[C@H]1C[C@@H]1c1ccccc1	none | RGS4 block valid inactive | RGS4 uninduced inactive | M3R basal Ca ctr 39%
CCOC(=O)Nc1sc(C)c(C)c1C(N)=O	none
COc1cc([N+](=O)[O-])ccc1NC(=O)Cn1ccsc1=N	none
Cc1ccc(/C=C/C(=O)c2ccccc(=O)c2O)cc1C	RGS4 inh 11 | RGS4 block valid 48% | RGS4 uninduced inactive | M3R basal Ca ctr 72%
N#Cc1ccccc1NC(=O)C1SC(=Nc2ccccc2)C(C(=O)Nc2ccc(Cl)cc2)=C1N (stereo unspecified)	RGS4 inh 5.8 | RGS4 block valid inactive | RGS4 uninduced inactive | M3R basal Ca ctr inactive
Cc1sc(-c2ccncc2)nc1OC(=O)c1ccc(F)cc1F	none
N#CC1=C2N=C(N)c3ccccc3N2C2=C(C(=O)CCC2)C1c1ccc(Cl)cc1 (stereo unspecified)	RGS4 inh 7.51 | RGS4 block valid 19.5% | RGS4 uninduced 28.5% | M3R basal Ca ctr 24.5%
COc1ccc(S(=O)(=O)N2CCN(c3ccc4nnc(-c5ccc(F)cc5)n4n3)CC2)cc1	none | RGS4 uninduced 31.5% | M3R basal Ca ctr inactive
O=C(NCCC(=O)N1CCc2ccccc21)c1ccco1	none
CCOc1ccccc1C(=O)Nc1nnc(SCC(=O)Nc2cc(C)on2)s1	none
COc1ccc(-c2csc(Nc3ccccn3)n2)cc1OC	none
CSc1cc(-c2ccc(Cl)cc2)c(C(=O)N2CCCC2)s1	none
CC(C)c1ccccc1OCCCCN1CCCCC1	none
CCCn1nnnc1SCC(=O)NCc1ccccc1	none
COc1cc(C=C(C(C)=O)C(C)=O)ccc1O	RGS4 inh 5.4 | RGS4 block valid 6.0% | RGS4 uninduced inactive | M3R basal Ca ctr inactive
Cc1cc(C)cc(-n2c(C)cc(/C=N/NC(=O)c3ccncc3)c2C)c1	none
COC(=O)Cc1[nH]nc2c1C1(C(=O)N(Cc3ccccc3)c3ccccc31)C(C#N)=C(N)O2 (stereo unspecified)	none | RGS4 uninduced inactive | M3R basal Ca ctr inactive
CC(=O)C(C(c1ccccc1)c1c[nH]c2ccccc12)[N+](=O)[O-] (stereo unspecified)	none
CN(C)c1ccc(/C=C(\NC(=O)c2ccccc2)C(=O)NCc2ccncc2)cc1	none
COc1cccc(C(C[N+](=O)[O-])c2c(C)[nH]n(-c3ccccc3)c2=O)c1 (stereo unspecified)	RGS4 inh 15, MrgX1 agonist 50 | RGS4 block valid 6.0% | RGS4 uninduced inactive | M3R basal Ca ctr 10%
